Active and inactive are the calls of the source. The calls are words filed in the database; no cut-off is given here.
Key:
HCT-116 [1] = experiment: Cell cycle arrest in human HCT116 cells assessed as accumulation at G1 phase at 1 uM after 24 hrs by propidium iodide staining-based flow cytometric analysis (reference value: 48.8%); format: functional
In short: (§1)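 Sub-confluent cells treated at several concentrations for 24 h, then pulsed with 10 μM BrdU for 30 min at 37 °C before harvest. Cells were PBS-washed, fixed in 70% ethanol, denatured in 2 M HCl and neutralized. Stained with fluorescein anti-BrdU and propidium iodide; DNA content read by flow cytometry with 488 nm excitation.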

HCT-116 [2] = experiment: Cell cycle arrest in human HCT116 cells assessed as accumulation at subG1 phase at 1 uM after 24 hrs by propidium iodide staining-based flow cytometric analysis (reference value: 1.4%); format: functional; in short: as §1
HCT-116 [3] = experiment: Cell cycle arrest in human HCT116 cells assessed as accumulation at G2/M phase at 0.2 uM after 24 hrs by propidium iodide staining-based flow cytometric analysis (reference value: 19.6%); format: functional; in short: as §1
HCT-116 [4] = experiment: Cell cycle arrest in human HCT116 cells assessed as accumulation at S phase at 0.2 uM after 24 hrs by propidium iodide staining-based flow cytometric analysis (reference value: 31.6%); format: functional; in short: as §1
HCT-116 [5] = experiment: Cell cycle arrest in human HCT116 cells assessed as accumulation at subG1 phase at 0.2 uM after 24 hrs by propidium iodide staining-based flow cytometric analysis (reference value: 1.4%); format: functional; in short: as §1
CCRF-CEM = experiment: Ratio of roscovitine IC50 to compound IC50 for human CEM cells; format: functional
In short: (§2)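 Cytotoxicity IC50s underlying the ratio: cells treated in triplicate with three-fold compound dilutions for 72 h, then Calcein AM added and live-cell fluorescence read at 485/538 nm (ex/em).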

MCF7 [6] = experiment: Ratio of roscovitine IC50 to compound IC50 for human MCF7 cells; format: functional; in short: as §2
CDK9/cyclin T1 = CDK9/cyclin T1 (Homo sapiens, UniProt P50750); experiment: Inhibition of CDK9/CyclinT1 (unknown origin) using (YSPTSPS)2KK as substrate; format: protein-complex assay
Sequence of CDK9/cyclin T1 (O60563 whole entry): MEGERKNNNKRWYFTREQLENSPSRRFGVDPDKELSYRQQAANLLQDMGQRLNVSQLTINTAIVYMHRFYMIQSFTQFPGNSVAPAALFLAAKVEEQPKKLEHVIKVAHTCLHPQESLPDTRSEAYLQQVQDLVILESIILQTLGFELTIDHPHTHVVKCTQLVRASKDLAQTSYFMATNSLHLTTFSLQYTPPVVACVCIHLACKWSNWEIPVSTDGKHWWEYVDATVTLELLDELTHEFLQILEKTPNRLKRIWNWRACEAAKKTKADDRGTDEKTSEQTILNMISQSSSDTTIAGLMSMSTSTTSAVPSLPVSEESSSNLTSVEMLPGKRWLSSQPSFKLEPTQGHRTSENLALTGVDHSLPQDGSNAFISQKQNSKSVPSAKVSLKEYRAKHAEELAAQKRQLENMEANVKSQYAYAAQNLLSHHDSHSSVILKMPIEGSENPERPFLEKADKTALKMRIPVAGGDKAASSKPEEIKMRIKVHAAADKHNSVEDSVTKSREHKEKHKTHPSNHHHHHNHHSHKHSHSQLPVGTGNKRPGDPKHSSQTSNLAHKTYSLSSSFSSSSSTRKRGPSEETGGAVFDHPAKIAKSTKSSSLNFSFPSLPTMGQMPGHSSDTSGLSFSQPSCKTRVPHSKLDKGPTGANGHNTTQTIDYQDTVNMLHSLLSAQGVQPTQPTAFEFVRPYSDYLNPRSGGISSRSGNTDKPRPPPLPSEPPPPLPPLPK
Sequence of CDK9/cyclin T1 (P50750 whole entry): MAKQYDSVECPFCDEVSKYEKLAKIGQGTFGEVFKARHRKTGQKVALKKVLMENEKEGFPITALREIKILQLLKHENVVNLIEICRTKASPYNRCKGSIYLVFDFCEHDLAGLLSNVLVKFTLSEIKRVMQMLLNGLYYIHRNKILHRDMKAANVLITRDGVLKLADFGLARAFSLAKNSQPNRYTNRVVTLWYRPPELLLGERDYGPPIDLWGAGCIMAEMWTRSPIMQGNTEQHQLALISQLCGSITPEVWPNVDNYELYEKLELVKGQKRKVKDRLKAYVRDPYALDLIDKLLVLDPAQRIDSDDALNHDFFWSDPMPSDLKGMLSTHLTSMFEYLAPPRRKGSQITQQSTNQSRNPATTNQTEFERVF
In short: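 Buffer was 60 mM HEPES-NaOH pH 7.5, 3 mM MgCl2, 3 mM MnCl2, vanadate, DTT and PEG. Reactions were stopped with H3PO4 and spotted on P-81 paper, which was then washed. Radioactivity was imaged; IC50 taken from dose–response curves.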

HCT-116 [7] = experiment: Cytotoxicity against human HCT116 cells assessed as reduction in number of viable cells after 72 hrs by fluorescence assay; format: functional, cell-based; settings: HCT-116, 72 h
In short: (§3)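 Three-fold compound dilutions tested in triplicate on cultured cells for 72 h. Viable cells detected by adding Calcein AM and reading fluorescence at 485/538 nm (ex/em).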

MCF7 [8] = experiment: Cytotoxicity against human MCF7 cells assessed as reduction in number of viable cells after 72 hrs by fluorescence assay; format: functional, cell-based; settings: MCF7, 72 h; in short: as §3
K562 [9] = experiment: Cytotoxicity against human K562 cells assessed as reduction in number of viable cells after 72 hrs by fluorescence assay; format: functional, cell-based; settings: K562, 72 h; in short: as §3
HCT-116 [10] = experiment: Induction of apoptosis in human HCT116 cells assessed as caspase-3/7 activation up to 25 uM by fluorescence assay; format: functional, cell-based
In short: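 After 24 h treatment, cells were lysed on ice for 20 min in pH 7.4 HEPES/KCl/EDTA/EGTA/0.2% CHAPS buffer with protease inhibitors and cleared at 10,000 × g for 30 min at 4 °C. Protein was equalized, then incubated for 1 h with 100 μM Ac-DEVD-AMC in PIPES buffer pH 7.3 containing DTT. Fluorescence was read at 355/460 nm; 100 μM Ac-DEVD-CHO served as the negative control.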

K562 [11] = experiment: Induction of apoptosis in human K562 cells assessed as PARP cleavage up to 5 uM after 24 hrs by immunoblotting analysis; format: functional, cell-based
In short: (§4)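 Cells were treated for 24 h, harvested directly into Laemmli sample buffer, and run on SDS-PAGE. Proteins were blotted to nitrocellulose, blocked, probed overnight with primary antibodies, then with peroxidase-linked secondaries. Bands were detected by ECL with a CCD camera. PCNA and tubulin served as loading references.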

HCT-116 [12] = experiment: Induction of apoptosis in human HCT116 cells assessed as decrease in MCL1 level after 24 hrs by immunoblotting analysis; format: functional, cell-based; in short: as §4
K562 [13] = experiment: Induction of apoptosis in human K562 cells assessed as change in BCL2 level up to 5 uM after 24 hrs by immunoblotting analysis; format: functional, cell-based; in short: as §4
HCT-116 [14] = experiment: Induction of apoptosis in human HCT116 cells assessed as caspase-3 activation up to 5 uM after 24 hrs by immunoblotting analysis; format: functional, cell-based; in short: as §4
[15] = target: T1, CDK9/cyclin T1 (Homo sapiens) (UniProt O60563+P50750); experiment: Inhibition of CDK9/CyclinT1 in human HCT116 cells assessed as increase in p21 expression at 1 to 5 uM after 24 hrs by immunoblotting analysis; format: cell-based; settings: HCT-116
In short: (§5)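 Immunoblot: cells lysed by harvesting in Laemmli sample buffer, proteins run on SDS-PAGE, electroblotted to nitrocellulose, blocked, primary antibodies overnight, peroxidase-conjugated secondaries, ECL detection by CCD camera. Antibodies included anti-phospho RNA polymerase II (S2), anti-RNA polymerase II (ARNA-3), anti-p53 (DO-1), anti-p21waf1 (118), anti-PCNA.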

[16] = target: T1, CDK9/cyclin T1 (Homo sapiens); experiment: Inhibition of CDK9/CyclinT1-mediated phosphorylation of RNA polymerase 2 at Ser5 in human K562 cells up to 25 uM after 24 hrs by immunoblotting analysis; format: cell-based; in short: as §5
K562 [17] = experiment: Cell cycle arrest in human K562 cells assessed as accumulation at S phase at 5 uM after 24 hrs by propidium iodide staining-based flow cytometric analysis (reference value: 38.8%); format: functional; in short: as §1
K562 [18] = experiment: Cell cycle arrest in human K562 cells assessed as accumulation at G2/M phase at 1 uM after 24 hrs by propidium iodide staining-based flow cytometric analysis (reference value: 13.8%); format: functional; in short: as §1
K562 [19] = experiment: Cell cycle arrest in human K562 cells assessed as accumulation at G2/M phase at 0.2 uM after 24 hrs by propidium iodide staining-based flow cytometric analysis (reference value: 13.8%); format: functional; in short: as §1
K562 [20] = experiment: Cell cycle arrest in human K562 cells assessed as accumulation at S phase at 0.2 uM after 24 hrs by propidium iodide staining-based flow cytometric analysis (reference value: 38.8%); format: functional; in short: as §1
K562 [21] = experiment: Cell cycle arrest in human K562 cells assessed as accumulation at G1 phase at 0.2 uM after 24 hrs by propidium iodide staining-based flow cytometric analysis (reference value: 47.3%); format: functional; in short: as §1
K562 [22] = experiment: Cell cycle arrest in human K562 cells assessed as accumulation at subG1 phase at 0.2 uM after 24 hrs by propidium iodide staining-based flow cytometric analysis (reference value: 2.4%); format: functional; in short: as §1
HCT-116 [23] = experiment: Cell cycle arrest in human HCT116 cells assessed as accumulation at G2/M phase at 5 uM after 24 hrs by propidium iodide staining-based flow cytometric analysis (reference value: 19.6%); format: functional; in short: as §1
HCT-116 [24] = experiment: Cell cycle arrest in human HCT116 cells assessed as accumulation at S phase at 5 uM after 24 hrs by propidium iodide staining-based flow cytometric analysis (reference value: 31.6%); format: functional; in short: as §1
HCT-116 [25] = experiment: Cell cycle arrest in human HCT116 cells assessed as accumulation at G2/M phase at 1 uM after 24 hrs by propidium iodide staining-based flow cytometric analysis (reference value: 19.6%); format: functional; in short: as §1

Question: Which Activity (HCT-116 [1]) does the source give for `CC[C@@H](Nc1nc(NCc2cc(Cl)ccc2O)c2ncn(C(C)C)c2n1)C(C)O` (mixture of isomers) here?
Answer: Its Activity is 39.4%.

Question: What about the Activity (HCT-116 [2]) of the same compound?
Answer: Its Activity is 3.3%.

Question: And the Activity (HCT-116 [3])?
Answer: The Activity was 23.4%.

Question: And the Activity (HCT-116 [4])?
Answer: The Activity was 31.1%.

Question: What about the Activity (HCT-116 [5]) of the same compound?
Answer: Its Activity is 1.5%.

Question: And the “Ratio IC50” value (CCRF-CEM)?
Answer: The value was over 9.

Question: And the “Ratio IC50” value (MCF7 [6])?
Answer: The value was over 9.

Question: What about the IC50 (CDK9/cyclin T1) of the same compound?
Answer: The IC50 was 0.165 µM.

Question: What about the IC50 (HCT-116 [7]) of the same compound?
Answer: Its IC50 is 2 µM.

Question: And the IC50 (MCF7 [8])?
Answer: The IC50 was 2.6 µM.

Question: What about the IC50 (K562 [9]) of the same compound?
Answer: The IC50 was 3.3 µM.

Question: And the Activity (HCT-116 [10])?
Answer: Its Activity is “Active”.

Question: What about the Activity (K562 [11]) of the same compound?
Answer: Its Activity is “Active”.

Question: And the Activity (HCT-116 [12])?
Answer: Its Activity is “Dose-dependent effect”.

Question: What about the Activity (K562 [13]) of the same compound?
Answer: The Activity was “inactive”.

Question: And the Activity (HCT-116 [14])?
Answer: The Activity was “inactive”.

Question: What about the inhibition [15] of the same compound?
Answer: Its inhibition is “Active”.

Question: What about the inhibition [16] of the same compound?
Answer: The inhibition was “Active”.

Question: What about the Activity (K562 [17]) of the same compound?
Answer: The Activity was 27.8%.

Question: What about the Activity (K562 [18]) of the same compound?
Answer: Its Activity is 28.7%.

Question: And the Activity (K562 [19])?
Answer: The Activity was 25.8%.

Question: What about the Activity (K562 [20]) of the same compound?
Answer: The Activity was 38.5%.

Question: What about the Activity (K562 [21]) of the same compound?
Answer: The Activity was 34.7%.

Question: What about the Activity (K562 [22]) of the same compound?
Answer: The Activity was 2.8%.

Question: And the Activity (HCT-116 [23])?
Answer: Its Activity is 37.9%.

Question: And the Activity (HCT-116 [24])?
Answer: The Activity was 33.7%.

Question: What about the Activity (HCT-116 [25]) of the same compound?
Answer: The Activity was 31.8%.

Reference: ChEMBL document CHEMBL2346655, “Synthesis and in vitro biological evaluation of 2,6,9-trisubstituted purines targeting multiple cyclin-dependent kinases” (Eur J Med Chem, 2013)
